The source made the active and inactive calls. The calls are words filed in the database; no cut-off is given here.
How the values were obtained:
Salmonella typhimurium [1] = assay: Mutagenic activity in Salmonella typhimurium TA1535 at 10 to 100 uM by ames test; format: toxicity, organism-based; details: salmonella enterica subsp. enterica serovar typhimurium
Method in brief: (§1)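 Ames fluctuation test in Salmonella strains TA98, TA100, TA1535 and TA1537, with and without S9, at 10, 50 and 100 µM; scored negative or positive.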

[2] = Efflux ratio of permeability from apical to basolateral side over basolateral to apical side in human Caco2 cells at pH 7.4; format: ADME, cell-based; details: caco-2, pH 7.4
Mus musculus = assay: Antipsychotic activity in C57BL/6J mouse assessed as reduction of amphetamine-induced locomotor activity administered ip 15 mins prior to amphetamine challenge measured for 105 mins by open field test relative to vehicle-treated control; format: functional, organism-based
Salmonella typhimurium [3] = assay: Mutagenic activity in Salmonella typhimurium TA100 at 10 to 100 uM by ames test; format: toxicity, organism-based; details: salmonella enterica subsp. enterica serovar typhimurium; method in brief: as §1
CYP2D6 = CYP2D6 (Homo sapiens, UniProt P10635); assay: Inhibition of human CYP2D6 using dextromethorphan as substrate at 10 uM; format: ADME; details: probe dextromethorphan
Sequence of CYP2D6 (P10635 whole entry): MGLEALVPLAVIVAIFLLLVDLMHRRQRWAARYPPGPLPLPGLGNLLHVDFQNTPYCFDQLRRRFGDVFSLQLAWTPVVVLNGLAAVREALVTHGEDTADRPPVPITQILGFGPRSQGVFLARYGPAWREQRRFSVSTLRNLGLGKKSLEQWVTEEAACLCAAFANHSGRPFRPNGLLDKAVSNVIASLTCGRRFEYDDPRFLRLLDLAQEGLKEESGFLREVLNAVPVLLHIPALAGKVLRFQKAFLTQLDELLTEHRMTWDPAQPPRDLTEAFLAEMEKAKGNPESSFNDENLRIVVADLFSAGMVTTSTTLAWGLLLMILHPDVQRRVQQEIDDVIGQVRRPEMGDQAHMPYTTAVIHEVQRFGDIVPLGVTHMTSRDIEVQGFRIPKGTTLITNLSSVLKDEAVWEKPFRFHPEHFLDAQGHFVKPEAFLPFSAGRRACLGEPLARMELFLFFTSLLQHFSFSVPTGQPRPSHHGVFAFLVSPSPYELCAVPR

Salmonella typhimurium [4] = assay: Mutagenic activity in Salmonella typhimurium TA1537 at 10 to 100 uM by ames test in presence of S9 mixture; format: toxicity, organism-based; details: salmonella enterica subsp. enterica serovar typhimurium; method in brief: as §1
Salmonella typhimurium [5] = assay: Mutagenic activity in Salmonella typhimurium TA100 at 10 to 100 uM by ames test in presence of S9 mixture; format: toxicity, organism-based; details: salmonella enterica subsp. enterica serovar typhimurium; method in brief: as §1
[6] = Plasma concentration in CD1 mouse at 10 mg/kg, ip after 0.5 hrs; format: ADME, organism-based; parameters: dose 10 mg/kg, route intraperitoneal
Method in brief: (§2)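 CD1 mice received a single 10 mg/kg ip dose formulated in pure water. Brain (ng/g) and plasma (ng/mL) levels were measured at 0.5 and 2 h. Brain/plasma ratio assumed a brain tissue density of 1 g/mL.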

Salmonella typhimurium [7] = assay: Mutagenic activity in Salmonella typhimurium TA98 at 10 to 100 uM by ames test in presence of S9 mixture; format: toxicity, organism-based; details: salmonella enterica subsp. enterica serovar typhimurium; method in brief: as §1
CYP2C19 = CYP2C19 (Homo sapiens, UniProt P33261); assay: Inhibition of human CYP2C19 using omeprazole as substrate at 10 uM; format: ADME; details: probe omeprazole
Sequence of CYP2C19 (P33261 whole entry): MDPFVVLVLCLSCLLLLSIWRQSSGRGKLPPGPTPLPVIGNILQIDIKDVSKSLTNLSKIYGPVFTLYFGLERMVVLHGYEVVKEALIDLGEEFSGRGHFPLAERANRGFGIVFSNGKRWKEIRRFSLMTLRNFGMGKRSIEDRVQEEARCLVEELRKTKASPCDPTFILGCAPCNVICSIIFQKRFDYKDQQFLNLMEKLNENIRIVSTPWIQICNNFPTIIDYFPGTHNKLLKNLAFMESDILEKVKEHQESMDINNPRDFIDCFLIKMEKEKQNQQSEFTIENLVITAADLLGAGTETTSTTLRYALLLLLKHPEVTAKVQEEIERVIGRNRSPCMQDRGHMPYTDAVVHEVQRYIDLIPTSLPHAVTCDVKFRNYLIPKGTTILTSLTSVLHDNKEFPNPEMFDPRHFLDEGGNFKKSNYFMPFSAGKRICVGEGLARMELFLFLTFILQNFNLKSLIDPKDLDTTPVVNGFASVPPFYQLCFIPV

Salmonella typhimurium [8] = assay: Mutagenic activity in Salmonella typhimurium TA98 at 10 to 100 uM by ames test; format: toxicity, organism-based; details: salmonella enterica subsp. enterica serovar typhimurium; method in brief: as §1
[9] = molecular target: Voltage-gated inwardly rectifying potassium channel KCNH2 (Homo sapiens, UniProt Q12809); assay: Inhibition of human ERG channel expressed in CHO cells by patch clamp method; format: cell-based
Sequence of Voltage-gated inwardly rectifying potassium channel KCNH2 (Q12809 whole entry): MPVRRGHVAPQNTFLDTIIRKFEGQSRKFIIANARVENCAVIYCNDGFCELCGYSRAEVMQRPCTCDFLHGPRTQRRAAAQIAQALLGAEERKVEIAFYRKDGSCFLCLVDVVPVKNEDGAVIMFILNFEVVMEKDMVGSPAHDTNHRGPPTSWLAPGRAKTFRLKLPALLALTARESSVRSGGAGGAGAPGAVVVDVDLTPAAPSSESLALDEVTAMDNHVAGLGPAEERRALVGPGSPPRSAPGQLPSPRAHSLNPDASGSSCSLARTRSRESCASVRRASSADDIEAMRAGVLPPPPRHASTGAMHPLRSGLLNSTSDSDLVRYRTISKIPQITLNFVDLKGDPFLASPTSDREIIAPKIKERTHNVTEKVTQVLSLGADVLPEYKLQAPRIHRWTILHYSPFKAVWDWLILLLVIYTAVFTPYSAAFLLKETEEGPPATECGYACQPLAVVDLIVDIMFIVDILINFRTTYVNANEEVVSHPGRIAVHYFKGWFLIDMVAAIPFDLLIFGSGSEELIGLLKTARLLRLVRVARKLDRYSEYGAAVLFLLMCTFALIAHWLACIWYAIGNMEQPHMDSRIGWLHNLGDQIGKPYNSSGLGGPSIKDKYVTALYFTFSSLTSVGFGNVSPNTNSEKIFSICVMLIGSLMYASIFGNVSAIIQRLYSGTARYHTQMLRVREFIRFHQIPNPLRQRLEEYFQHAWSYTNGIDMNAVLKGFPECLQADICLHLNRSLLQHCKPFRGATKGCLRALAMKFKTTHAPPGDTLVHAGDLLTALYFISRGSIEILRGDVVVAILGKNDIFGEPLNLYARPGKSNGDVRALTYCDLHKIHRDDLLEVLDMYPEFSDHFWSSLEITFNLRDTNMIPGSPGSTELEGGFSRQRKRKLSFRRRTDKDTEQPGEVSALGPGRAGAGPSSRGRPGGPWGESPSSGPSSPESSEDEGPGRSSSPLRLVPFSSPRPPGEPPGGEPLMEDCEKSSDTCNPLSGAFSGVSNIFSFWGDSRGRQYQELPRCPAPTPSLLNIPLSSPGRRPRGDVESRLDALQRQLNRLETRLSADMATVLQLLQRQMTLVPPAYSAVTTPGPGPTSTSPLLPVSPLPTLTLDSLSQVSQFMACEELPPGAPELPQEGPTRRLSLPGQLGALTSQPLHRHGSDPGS

[10] = molecular target: T1, 5-hydroxytryptamine receptor 2C (Homo sapiens, UniProt P28335); assay: Agonist activity at human 5-HT2C receptor expressed in HEK293 cells assessed as calcium flux by FLIPR assay; format: functional, cell-based
T1 sequence (P28335 whole entry): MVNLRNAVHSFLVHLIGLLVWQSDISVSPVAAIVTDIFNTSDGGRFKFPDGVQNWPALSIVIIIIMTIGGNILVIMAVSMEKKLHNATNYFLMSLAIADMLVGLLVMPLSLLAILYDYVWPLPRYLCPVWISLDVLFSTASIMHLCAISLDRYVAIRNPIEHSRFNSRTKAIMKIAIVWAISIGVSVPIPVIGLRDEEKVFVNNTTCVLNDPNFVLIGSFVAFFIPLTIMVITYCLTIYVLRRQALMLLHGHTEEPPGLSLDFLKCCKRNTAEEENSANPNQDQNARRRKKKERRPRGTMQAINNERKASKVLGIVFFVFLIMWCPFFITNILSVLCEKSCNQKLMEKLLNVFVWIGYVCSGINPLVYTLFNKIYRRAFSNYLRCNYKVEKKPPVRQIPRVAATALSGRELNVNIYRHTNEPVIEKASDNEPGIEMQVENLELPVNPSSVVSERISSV

[11] = Drug uptake in CD1 mouse brain at 10 mg/kg, ip after 2 hrs; format: ADME, organism-based; parameters: dose 10 mg/kg, route intraperitoneal; details: read-out: Drug uptake; method in brief: as §2
[12] = Permeability from apical to basolateral side in human Caco2 cells at pH 7.4; format: ADME, cell-based; details: caco-2, pH 7.4
Method in brief: (§3)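 Caco-2 monolayer permeability measured A–B and B–A in pH 7.4 buffer, reported as ×10−6 cm/s; A–B/B–A ratio derived from these.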

[13] = Permeability from basolateral to apical side in human Caco2 cells at pH 7.4; format: ADME, cell-based; details: caco-2, pH 7.4; method in brief: as §3
[14] = Drug uptake in CD1 mouse brain at 10 mg/kg, ip after 0.5 hrs; format: ADME, organism-based; parameters: dose 10 mg/kg, route intraperitoneal; details: read-out: Drug uptake; method in brief: as §2
Nucleic Acid [15] = assay: Ratio of drug uptake from brain to plasma in CD1 mouse at 10 mg/kg, ip after 2 hrs; format: ADME, organism-based; parameters: dose 10 mg/kg, route intraperitoneal
Nucleic Acid [16] = assay: Ratio of drug uptake from brain to plasma in CD1 mouse at 10 mg/kg, ip after 0.5 hrs; format: ADME, organism-based; parameters: dose 10 mg/kg, route intraperitoneal
CYP2C9 = CYP2C9 (Homo sapiens, UniProt P11712); assay: Inhibition of human CYP2C9 using diclofenac as substrate at 10 uM; format: ADME; details: probe diclofenac
Sequence of CYP2C9 (P11712 whole entry): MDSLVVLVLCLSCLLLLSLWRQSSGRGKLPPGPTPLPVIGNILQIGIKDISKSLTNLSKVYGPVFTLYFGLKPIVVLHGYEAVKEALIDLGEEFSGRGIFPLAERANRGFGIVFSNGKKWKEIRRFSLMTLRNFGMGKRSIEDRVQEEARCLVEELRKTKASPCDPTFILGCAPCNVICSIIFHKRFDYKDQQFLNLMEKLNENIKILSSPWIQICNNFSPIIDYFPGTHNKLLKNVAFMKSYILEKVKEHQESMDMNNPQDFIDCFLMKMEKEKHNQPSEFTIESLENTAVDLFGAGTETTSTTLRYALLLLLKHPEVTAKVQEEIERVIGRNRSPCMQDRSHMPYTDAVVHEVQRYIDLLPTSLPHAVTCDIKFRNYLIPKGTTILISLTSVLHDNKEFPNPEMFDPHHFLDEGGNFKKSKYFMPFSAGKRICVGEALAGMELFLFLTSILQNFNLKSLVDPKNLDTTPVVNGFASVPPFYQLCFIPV

[17] = molecular target: T2, 5-hydroxytryptamine receptor 2B (Homo sapiens, UniProt P41595); assay: Agonist activity at human 5-HT2B receptor expressed in HEK293 cells assessed as calcium flux by FLIPR assay; format: functional, cell-based
T2 sequence (P41595 whole entry): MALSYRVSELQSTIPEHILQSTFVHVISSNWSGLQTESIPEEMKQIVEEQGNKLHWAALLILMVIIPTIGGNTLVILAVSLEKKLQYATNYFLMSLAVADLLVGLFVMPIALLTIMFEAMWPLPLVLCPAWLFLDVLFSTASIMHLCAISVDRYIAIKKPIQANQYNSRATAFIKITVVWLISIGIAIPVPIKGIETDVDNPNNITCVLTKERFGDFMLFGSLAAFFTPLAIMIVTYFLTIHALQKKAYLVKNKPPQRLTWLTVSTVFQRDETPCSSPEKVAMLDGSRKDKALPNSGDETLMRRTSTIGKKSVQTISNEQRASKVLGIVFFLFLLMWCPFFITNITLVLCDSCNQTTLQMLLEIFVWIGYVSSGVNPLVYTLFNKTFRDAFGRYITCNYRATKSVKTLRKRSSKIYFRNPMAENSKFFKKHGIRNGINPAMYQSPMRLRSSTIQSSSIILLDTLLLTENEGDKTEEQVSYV

[18] = Plasma concentration in CD1 mouse at 10 mg/kg, ip after 2 hrs; format: ADME, organism-based; parameters: dose 10 mg/kg, route intraperitoneal; method in brief: as §2
CYP3A = CYP3A (Homo sapiens, UniProt P08684+P20815+P24462+Q9HB55); assay: Inhibition of human CYP3A using midazolam as substrate at 10 uM; format: ADME; details: probe midazolam
Method in brief: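 Human liver microsomes, test compound at 10 µM, midazolam as CYP3A substrate; percent inhibition reported; run by a contract lab.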

[19] = Plasma protein binding in human at 10 uM; format: ADME, cell-free
Method in brief: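 Human plasma protein binding determined at 10 µM compound, expressed as % bound.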

[20] = molecular target: 5-hydroxytryptamine receptor 2A (Homo sapiens, UniProt P28223); assay: Agonist activity at human 5-HT2A receptor expressed in HEK293 cells assessed as calcium flux at 10 uM by FLIPR assay; format: functional, cell-based
Sequence of 5-hydroxytryptamine receptor 2A (P28223 whole entry): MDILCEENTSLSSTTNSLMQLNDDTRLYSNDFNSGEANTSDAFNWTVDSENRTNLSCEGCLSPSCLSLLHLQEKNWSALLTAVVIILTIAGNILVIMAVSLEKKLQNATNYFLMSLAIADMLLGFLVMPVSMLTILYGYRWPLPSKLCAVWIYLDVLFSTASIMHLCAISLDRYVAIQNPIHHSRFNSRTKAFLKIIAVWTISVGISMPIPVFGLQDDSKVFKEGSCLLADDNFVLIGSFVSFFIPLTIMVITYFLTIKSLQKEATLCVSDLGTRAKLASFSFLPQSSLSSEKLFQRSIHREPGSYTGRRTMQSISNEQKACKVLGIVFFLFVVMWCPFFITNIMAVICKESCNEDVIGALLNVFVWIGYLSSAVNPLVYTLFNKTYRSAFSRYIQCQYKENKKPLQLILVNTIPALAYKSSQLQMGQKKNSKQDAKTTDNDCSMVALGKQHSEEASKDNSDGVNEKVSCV
Method in brief: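 Flp-In-293 cells stably expressing human 5-HT2A, 5-HT2B or 5-HT2C-INI, grown in DMEM with 10% dialyzed FBS, then plated for 24 h in 1% dialyzed FBS. Cells were loaded 1 h at 37 °C with calcium dye in Hepes-buffered HBSS, pH 7.40, containing 2.5 mM probenecid. FLIPR read 10 s baseline, then 120 s after drug addition.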

CYP2B6 = molecular target: T3, CYP2B6 (Homo sapiens, UniProt P20813); assay: Inhibition of human CYP2B6 using bupropion as substrate at 10 uM; format: ADME; details: probe bupropion
T3 sequence (P20813 whole entry): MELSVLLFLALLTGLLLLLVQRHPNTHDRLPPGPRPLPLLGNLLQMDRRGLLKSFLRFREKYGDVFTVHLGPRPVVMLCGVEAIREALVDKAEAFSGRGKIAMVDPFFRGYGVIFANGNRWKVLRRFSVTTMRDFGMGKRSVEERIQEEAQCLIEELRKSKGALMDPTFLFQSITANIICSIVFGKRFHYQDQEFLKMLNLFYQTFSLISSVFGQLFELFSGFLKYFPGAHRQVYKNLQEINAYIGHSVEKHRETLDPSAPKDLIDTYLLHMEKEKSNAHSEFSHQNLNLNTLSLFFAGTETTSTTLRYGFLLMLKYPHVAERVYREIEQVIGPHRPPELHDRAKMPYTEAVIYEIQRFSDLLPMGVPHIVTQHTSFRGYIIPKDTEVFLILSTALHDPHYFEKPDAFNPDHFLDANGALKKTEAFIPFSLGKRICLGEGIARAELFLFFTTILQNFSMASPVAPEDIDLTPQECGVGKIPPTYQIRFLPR

Liver microsome = assay: Metabolic stability in human liver microsomes; format: ADME
Method in brief: (§4)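 Incubation with human or CD-1 mouse liver microsomes for 1 h; stability expressed as % parent compound remaining.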

[21] = molecular target: T2, 5-hydroxytryptamine receptor 2B; assay: Agonist activity at human 5-HT2B receptor expressed in HEK293 cells assessed as calcium flux by FLIPR assay relative to 5-HT; format: functional, cell-based
Method in brief: (§5)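 Flp-In-293 cells stably expressing human 5-HT2A, 5-HT2B or 5-HT2C-INI; grown 24–48 h in DMEM/10% dialyzed FBS, plated on poly-L-Lys at 12000 cells/well in 1% dialyzed FBS for 24 h. Loaded 1 h at 37 °C with calcium dye in HBSS, 20 mM Hepes pH 7.40, 2.5 mM probenecid.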

Liver = assay: Metabolic stability in mouse liver microsomes; format: ADME; method in brief: as §4
[22] = molecular target: T4, 5-hydroxytryptamine receptor 2C (Homo sapiens) (UniProt P28335); assay: Agonist activity at human 5-HT2C receptor expressed in HEK293 cells assessed as calcium flux by FLIPR assay relative to 5-HT; format: functional, cell-based; method in brief: as §5
T4 sequence (whole entry): T1 sequence (P28335 whole entry)

Salmonella typhimurium [23] = assay: Mutagenic activity in Salmonella typhimurium TA1537 at 10 to 100 uM by ames test; format: toxicity, organism-based; details: salmonella enterica subsp. enterica serovar typhimurium; method in brief: as §1
Salmonella typhimurium [24] = assay: Mutagenic activity in Salmonella typhimurium TA1535 at 10 to 100 uM by ames test in presence of S9 mixture; format: toxicity, organism-based; details: salmonella enterica subsp. enterica serovar typhimurium; method in brief: as §1

SMILES: C=C(F)COc1ccc(Cl)cc1[C@H]1C[C@@H]1CN.Cl
- Activity (Salmonella typhimurium [1]): Non-toxic
- Ratio [2]: 3.5
- Activity (Mus musculus): Dose-dependent effect
- Activity (Salmonella typhimurium [3]): Non-toxic
- inhibition at 10 µM (CYP2D6): 80%
- Activity (Salmonella typhimurium [4]): Non-toxic
- Activity (Salmonella typhimurium [5]): Non-toxic
- concentration at 0.5 h [6]: 1440 ng/mL
- Activity (Salmonella typhimurium [7]): Non-toxic
- inhibition at 10 µM (CYP2C19): 33%
- Activity (Salmonella typhimurium [8]): Non-toxic
- IC50 [9]: 3980 nM
- EC50 [10]: 133 nM
- concentration at 2 h [11]: 14700 ng/g
- permeability [12]: 38.3 ×10⁻⁶ cm/s
- permeability [13]: 10.8 ×10⁻⁶ cm/s
- concentration at 0.5 h [14]: 17500 ng/g
- BPR (Nucleic Acid [15]): 16.2
- BPR (Nucleic Acid [16]): 12.1
- inhibition at 10 µM (CYP2C9): 51%
- EC50 [17]: 1690 nM
- concentration at 2 h [18]: 903 ng/mL
- inhibition at 10 µM (CYP3A): 27%
- PPB [19]: 68%
- Activity [20]: inactive
- inhibition at 10 µM (CYP2B6): 77%
- Stability (Liver microsome): 80%
- Emax [21]: 27%
- Stability (Liver): 62%
- Emax [22]: 81%
- Activity (Salmonella typhimurium [23]): Non-toxic
- Activity (Salmonella typhimurium [24]): Non-toxic

Source: ChEMBL document CHEMBL3414471 (J Med Chem, 2015)
